Laboratory results: ChEMBL document CHEMBL1221294, “Novel nucleosides as potent influenza viral inhibitors” (Bioorg Med Chem, 2010)
≈ marks a conversion by molar mass, not a printed value. Calls of active or inactive are those of the source. No cut-off for these calls is given here.

What was measured:
[1] = test system: Influenza B virus; assay: Antiviral activity against Influenza B virus Florida/4/2006 infected in MDCK cells; format: functional, cell-based; conditions: B/Florida/4/2006, MDCK
[2] = test system: Influenza A virus; assay: Antiviral activity against Influenza A virus H5N1 Vietnam/1203/2004H infected in MDCK cells; format: functional, organism-based; conditions: A/Viet Nam/1203/2004(H5N1)
[3] = test system: MDCK; assay: Cytotoxicity against MDCK cells; format: cell-based; conditions: Canis lupus familiaris
Summary of the method: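 Run in MDCK cells, two uninfected toxicity-control wells per compound concentration alongside the infected wells. Neutral red uptake in these wells is read spectrophotometrically to give an NR IC50. The wells are also examined microscopically against untreated normal cells for enlargement, granularity, rounding, detachment and similar changes. The IC50 from these observations is derived by regression analysis.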

[4] = test system: Influenza B virus; assay: Antiviral activity against Influenza B virus Florida/4/2006 infected in MDCK cells at up to 100 uM; format: functional, cell-based; conditions: B/Florida/4/2006
[5] = test system: Influenza A virus; assay: Antiviral activity against Influenza A virus H5N1 Vietnam/1203/2004H infected in MDCK cells at up to 100 uM; format: functional, organism-based; conditions: A/Viet Nam/1203/2004(H5N1)
[6] = test system: Influenza A virus; assay: Antiviral activity against Influenza A virus H5N1 Vietnam/1203/2004H infected in MDCK cells assessed as reduction of virus-induced cytopathogenicity by confocal microscopic analysis; format: functional, organism-based; conditions: A/Viet Nam/1203/2004(H5N1)
[7] = Selectivity index, IC50 for MDCK cells to EC90 for Influenza B virus Florida/4/2006 infected in MDCK cells assessed as reduction of viral yield; format: functional
Summary of the method: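 Retest in MDCK cells of compounds active by neutral red, with virus yield reduction measured on the same plate as CPE inhibition. A known active drug is the parallel positive control. EC90 is the concentration lowering virus yield by 1 log10. SI is the ratio of cytotoxic IC50 to EC90.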

[8] = test system: Influenza A virus; assay: Antiviral activity against Influenza A virus H5N1 Vietnam/1203/2004H infected in MDCK cells assessed as reduction of viral yeild; format: functional; conditions: A/Viet Nam/1203/2004(H5N1)
[9] = test system: Influenza B virus; assay: Antiviral activity against Influenza B virus Florida/4/2006 infected in MDCK cells assessed as reduction of virus-induced cytopathogenicity by confocal microscopic analysis; format: functional, cell-based; conditions: B/Florida/4/2006, MDCK
[10] = Selectivity index, IC50 for MDCK cells to EC50 for Influenza B virus Florida/4/2006 infected in MDCK cells assessed as reduction of virus-induced cytopathogenicity by confocal microscopic analysis; format: functional
Summary of the method: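 CPE inhibition in MDCK cells, scored microscopically. At each concentration, two uninfected treated wells are examined for morphology changes against normal control cells: enlargement, granularity, ragged edges, filmy appearance, rounding or detachment. Cytotoxic IC50 is found by regression analysis. SI = IC50/EC50.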

[11] = test system: Influenza B virus; assay: Antiviral activity against Influenza B virus Florida/4/2006 infected in MDCK cells assessed as reduction of viral yeild; format: functional; conditions: B/Florida/4/2006, MDCK
[12] = Selectivity index, IC50 for MDCK cells to EC50 for Influenza B virus Florida/4/2006 infected in MDCK cells assessed as increase of neutral red uptake; format: functional
Summary of the method: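 Run in MDCK cells. Antiviral EC50 comes from neutral red uptake, since undamaged cells take up more dye, read on a microplate reader. Cytotoxicity uses neutral red in uninfected, compound-treated toxicity control wells run alongside, read spectrophotometrically to give NR IC50. SI = IC50/EC50.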

[13] = test system: Influenza A virus; assay: Antiviral activity against Influenza A virus H5N1 Vietnam/1203/2004H infected in MDCK cells assessed as increase of neutral red uptake; format: functional, organism-based; conditions: A/Viet Nam/1203/2004(H5N1)
Summary of the method: (§1)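 Neutral red dye uptake read-out run in MDCK cells. Cells not damaged by virus take up more dye, which is measured on a microplate reader. The EC50 is derived from dye uptake.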

[14] = test system: Influenza B virus; assay: Antiviral activity against Influenza B virus Florida/4/2006 infected in MDCK cells assessed as increase of neutral red uptake; format: functional, cell-based; conditions: B/Florida/4/2006, MDCK; summary of the method: as §1

SMILES | EC50 [1] [µg/mL] | EC50 [2] [µg/mL] | IC50 [3] [µg/mL] | Activity [4] | Activity [5] | also measured
CC(=O)O[C@@]1(C)[C@@H](COC(=O)c2ccccc2)O[C@@H](n2cnc3c(NCc4ccco4)ncnc32)[C@]1(C)F | 32 (≈ 61.1 µM) | 31 (≈ 59.2 µM) | > 100 |  |  | 
CC(=O)O[C@]1(C)[C@@H](COC(=O)c2ccccc2)O[C@H](n2cnc3c(Cl)ncnc32)[C@]1(C)F |  |  |  | inactive | inactive | 
CC(=O)O[C@@]1(C)[C@@H](COC(=O)c2ccccc2)O[C@@H](n2cnc3c(Cl)ncnc32)[C@]1(C)F | 3.7 (≈ 7.99 µM) | 7.1 (≈ 15.3 µM) | 18 (≈ 38.9 µM) |  |  | EC50 [6]: 1.26 µg/mL (≈ 2.72 µM); Ratio IC50/EC50 [7]: 2.9; EC90 [8]: 4.4 µg/mL (≈ 9.51 µM); EC50 [9]: 1.2 µg/mL (≈ 2.59 µM); Ratio IC50/EC50 [10]: 15; EC90 [11]: 6.3 µg/mL (≈ 13.6 µM); Ratio IC50/EC50 [12]: 15; EC50 [13]: 1.76 µg/mL (≈ 3.8 µM); EC50 [14]: 1.2 µg/mL (≈ 2.59 µM)
CCOc1ncnc2c1ncn2[C@H]1O[C@H](COC(=O)c2ccccc2)[C@](C)(OC(C)=O)[C@@]1(C)F |  |  |  | inactive | inactive | 
C[C@]1(F)[C@@H](n2cnc3c(N)ncnc32)O[C@H](CO)[C@@]1(C)O |  |  |  | inactive | inactive | 
C[C@]1(F)[C@H](n2cnc3c(N)ncnc32)O[C@H](CO)[C@@]1(C)O | > 100 | > 100 | > 100 |  |  | 
CC(=O)O[C@@]1(C)[C@@H](COC(=O)c2ccccc2)O[C@@H](n2cnc3c(NCC4CC4)ncnc32)[C@]1(C)F | 17 (≈ 34.2 µM) | 32 (≈ 64.3 µM) | > 100 |  |  | 
CC(=O)O[C@@]1(C)[C@@H](COC(=O)c2ccccc2)O[C@H](n2cnc3c(NCC4CC4)ncnc32)[C@]1(C)F |  |  |  | inactive | inactive | 
C[C@]1(O)[C@@H](CO)O[C@H](n2cnc3c(N4CCOCC4)ncnc32)[C@]1(C)F |  |  |  | inactive | inactive | 
CC(=O)O[C@@]1(C)[C@@H](COC(=O)c2ccccc2)O[C@@H](n2cnc3c(N4CCN(C)CC4)ncnc32)[C@]1(C)F | 42 (≈ 79.8 µM) | > 100 | > 100 |  |  | 
CC(=O)O[C@@]1(C)[C@@H](COC(=O)c2ccccc2)O[C@H](n2cnc3c(N4CCOCC4)ncnc32)[C@]1(C)F |  |  |  | inactive | inactive | 
CC(=O)O[C@]1(C)[C@@H](COC(=O)c2ccccc2)O[C@@H](n2cnc3c(Cl)ncnc32)[C@]1(C)F | > 100 | > 100 | > 100 |  |  | 
CC(=O)O[C@@]1(C)[C@@H](COC(=O)c2ccccc2)O[C@H](n2cnc3c(NCc4ccco4)ncnc32)[C@]1(C)F |  |  |  | inactive | inactive | 
CC(=O)O[C@@]1(C)[C@@H](COC(=O)c2ccccc2)O[C@H](n2cnc3c(NC4CCC4)ncnc32)[C@]1(C)F |  |  |  | inactive | inactive | 
CC(=O)O[C@@]1(C)[C@@H](COC(=O)c2ccccc2)O[C@@H](n2cnc3c(N4CCOCC4)ncnc32)[C@]1(C)F | 25 (≈ 48.7 µM) | 24 (≈ 46.7 µM) | > 100 |  |  | 
CC(=O)O[C@@]1(C)[C@@H](COC(=O)c2ccccc2)O[C@H](n2cnc3c(N4CCN(C)CC4)ncnc32)[C@]1(C)F |  |  |  | inactive | inactive | 
CCOc1ncnc2c1ncn2[C@H]1O[C@H](CO)[C@](C)(O)[C@@]1(C)F |  |  |  | inactive | inactive | 

SMILES | EC50 [1] [µg/mL] | EC50 [2] [µg/mL] | IC50 [3] [µg/mL] | Activity [4] | Activity [5] | also measured
CC(=O)O[C@@]1(C)[C@@H](COC(=O)c2ccccc2)O[C@@H](n2cnc3c(NC4CCC4)ncnc32)[C@]1(C)F | 27 (≈ 54.3 µM) | 23 (≈ 46.2 µM) | > 100 |  |  | 
C[C@]1(O)[C@@H](CO)O[C@H](n2cnc3c(NCc4ccc(F)cc4)ncnc32)[C@]1(C)F |  |  |  | inactive | inactive | 
CC(=O)O[C@@]1(C)[C@@H](COC(=O)c2ccccc2)O[C@@H](n2cnc3c(NC4CC4)ncnc32)[C@]1(C)F | 20 (≈ 41.4 µM) | 50 (≈ 103 µM) | > 100 |  |  | 
C[C@]1(O)[C@@H](CO)O[C@H](n2cnc3c(NCc4ccco4)ncnc32)[C@]1(C)F |  |  |  | inactive | inactive | 
CN1CCN(c2ncnc3c2ncn3[C@H]2O[C@H](CO)[C@](C)(O)[C@@]2(C)F)CC1 |  |  |  | inactive | inactive | 
C[C@]1(O)[C@@H](CO)O[C@H](n2cnc3c(NC4CCC4)ncnc32)[C@]1(C)F |  |  |  | inactive | inactive | 
C[C@]1(O)[C@@H](CO)O[C@H](n2cnc3c(O)ncnc32)[C@]1(C)F |  |  |  | inactive | inactive | 
C[C@]1(O)[C@@H](CO)O[C@H](n2cnc3c(NCC4CC4)ncnc32)[C@]1(C)F |  |  |  | inactive | inactive | 
CC(=O)O[C@@]1(C)[C@@H](COC(=O)c2ccccc2)O[C@@H](n2cnc3c(O)ncnc32)[C@]1(C)F | 65 (≈ 146 µM) | 33 (≈ 74.3 µM) | > 100 |  |  | 
CC(=O)O[C@@]1(C)[C@@H](COC(=O)c2ccccc2)O[C@H](n2cnc3c(NCc4ccc(F)cc4)ncnc32)[C@]1(C)F |  |  |  | inactive | inactive | 
CC(=O)O[C@@]1(C)[C@@H](COC(=O)c2ccccc2)O[C@H](n2cnc3c(O)ncnc32)[C@]1(C)F |  |  |  | inactive | inactive | 
CC(=O)O[C@@]1(C)[C@@H](COC(=O)c2ccccc2)O[C@H](n2cnc3c(NC4CC4)ncnc32)[C@]1(C)F |  |  |  | inactive | inactive | 
C[C@]1(O)[C@@H](CO)O[C@H](n2cnc3c(NC4CC4)ncnc32)[C@]1(C)F |  |  |  | inactive | inactive | 
CC(=O)O[C@@]1(C)[C@@H](COC(=O)c2ccccc2)O[C@H](n2cnc3c(Cl)ncnc32)[C@]1(C)F |  |  |  | inactive | inactive | 
CC(=O)O[C@@]1(C)[C@@H](COC(=O)c2ccccc2)O[C@@H](n2cnc3c(NCc4ccc(F)cc4)ncnc32)[C@]1(C)F | 30 (≈ 54.4 µM) | 32 (≈ 58 µM) | 36 (≈ 65.3 µM) |  |  | 
CCOc1ncnc2c1ncn2[C@@H]1O[C@H](COC(=O)c2ccccc2)[C@](C)(OC(C)=O)[C@@]1(C)F | > 100 | 48 (≈ 102 µM) | > 100 |  |  | 
